Laboratory results as given in ChEMBL document CHEMBL4732116, “Discovery of novel CA-4 analogs as dual inhibitors of tubulin polymerization and PD-1/PD-L1 interaction for cancer treatment” (Eur J Med Chem, 2021).
Active and inactive are the calls of the source. The calls are words filed in the database; no cut-off is given here.

Assays:
HepG2 = test: Antiproliferative activity against human HepG2 cells assessed as reduction in cell viability measured after 48 hrs by CCK8 assay; format: functional, cell-based; settings: HepG2, 48 h
Procedure, shortened: (§1)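 Cells pre-incubated 24 h at 37 °C, 5% CO2, then exposed to compounds over a concentration range in medium with 0.1% DMSO for a further 48 h at 37 °C. CCK-8 read-out as absorbance at 450 nm. IC50 taken from dose-response curves. Three independent experiments.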

MC-38 = test: Antiproliferative activity against mouse MC38 cells assessed as reduction in cell viability measured after 48 hrs by CCK8 assay; format: functional, cell-based; settings: MC-38, 48 h; procedure, shortened: as §1
HeLa = test: Antiproliferative activity against human HeLa cells assessed as reduction in cell viability measured after 48 hrs by CCK8 assay; format: functional, cell-based; procedure, shortened: as §1
B16-F10 = test: Antiproliferative activity against mouse B16-F10 cells assessed as reduction in cell viability measured after 48 hrs by CCK8 assay; format: functional, cell-based; settings: B16-F10, 48 h; procedure, shortened: as §1
[1] = Antiproliferative activity against human A549/PTX cells assessed as reduction in cell viability measured after 48 hrs by CCK8 assay; format: functional, cell-based; settings: A549/Taxol; procedure, shortened: as §1
HEK293 = test: Cytotoxicity against HEK293 cells assessed as reduction in cell viability measured after 48 hrs by CCK8 assay; format: cell-based; settings: Homo sapiens, HEK293, 48 h; procedure, shortened: as §1
NCM460 = test: Cytotoxicity against human NCM460 cells assessed as reduction in cell viability measured after 48 hrs by CCK8 assay; format: cell-based; settings: NCM460, 48 h; procedure, shortened: as §1
[2] = molecular target: Programmed cell death protein 1/Programmed cell death 1 ligand 1 (Homo sapiens, UniProt Q9NZQ7); test: Inhibition of PD1/PDL1 (unknown origin) protein-protein interaction measured after 15 mins by HTRF assay; format: protein-complex assay
[3] = (§2) Inhibition of pig brain tubulin polymerization by spectrophotometric method; format: tissue-based, Sus scrofa
Procedure, shortened: (§3)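 Pig brain tubulin (three assembly/disassembly cycles, phosphocellulose P11 purification) mixed with compound at various concentrations in PEM buffer (100 mM PIPES, 1 mM MgCl2, 1 mM EGTA) with 1 mM GTP, 5% glycerol; polymerization read at 340 nm, 37 °C; plateau absorbance used.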

Sus scrofa = species: Sus scrofa; test: as §2; format: tissue-based; procedure, shortened: as §3
Tubulin (Homo sapiens) = Tubulin (Homo sapiens) (UniProt P68371+Q9H4B7+P0DPH7+P68366+Q13509+Q71U36+P04350+Q3ZCM7+P07437+P68363+Q9BQE3+Q6PEY2+Q13885+Q9BVA1+Q9BUF5); test: Disruption of microtubule network in human HepG2 cells at 5 uM measured after 24 hrs by immunofluorescence assay; format: cell-based
Procedure, shortened: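 HepG2 cells on glass coverslips, treated 24 h after plating for 24 h (vehicle 0.1% DMSO). Fixed 15 min in 4% formaldehyde, permeabilized 5 min in 0.2% Triton X-100, blocked 30 min in 5% BSA. Immunostained with anti-tubulin antibody, then imaged by confocal laser scanning.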

Chain of Programmed cell death protein 1/Programmed cell death 1 ligand 1 (Q15116 whole entry): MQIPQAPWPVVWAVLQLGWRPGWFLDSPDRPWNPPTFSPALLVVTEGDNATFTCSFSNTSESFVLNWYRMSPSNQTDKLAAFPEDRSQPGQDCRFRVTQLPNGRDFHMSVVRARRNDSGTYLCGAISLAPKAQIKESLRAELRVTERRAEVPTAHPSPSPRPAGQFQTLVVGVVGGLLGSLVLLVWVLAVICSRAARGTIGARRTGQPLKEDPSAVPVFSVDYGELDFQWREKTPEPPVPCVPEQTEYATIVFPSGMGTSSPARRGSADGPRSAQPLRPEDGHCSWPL
Chain of Programmed cell death protein 1/Programmed cell death 1 ligand 1 (Q9NZQ7 whole entry): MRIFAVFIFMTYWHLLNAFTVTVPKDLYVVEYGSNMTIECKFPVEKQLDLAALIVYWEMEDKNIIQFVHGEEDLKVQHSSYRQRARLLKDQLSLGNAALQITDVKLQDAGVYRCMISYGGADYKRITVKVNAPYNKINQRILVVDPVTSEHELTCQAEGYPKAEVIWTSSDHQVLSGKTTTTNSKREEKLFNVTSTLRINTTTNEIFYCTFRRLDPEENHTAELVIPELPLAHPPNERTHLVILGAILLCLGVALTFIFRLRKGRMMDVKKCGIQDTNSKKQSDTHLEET

Row | Compound | IC50 (HepG2) [µM] | IC50 (MC-38) [µM] | IC50 (HeLa) [µM] | IC50 (B16-F10) [µM] | IC50 [1] [µM] | IC50 (HEK293) [µM] | IC50 (NCM460) [µM] | IC50 [2] [µM] | IC50 [3] [µM] | inhibition (Sus scrofa) | inhibition (Tubulin (Homo sapiens))
1 | COc1ccc(/C=C\c2cc(OC)c(OC)c(OC)c2)cc1OCc1ccc(CO)cc1 | 2.4 | 5.7 | 7.6 | 6.6 | 12 | 37 | > 50 | > 100 | – | – | –
2 | COc1ccc(/C=C\c2cc(OC)c(OC)c(OC)c2)cc1OCc1ccc(CN2CCCC[C@H]2C(=O)O)cc1 | > 10 | > 10 | > 10 | > 10 | > 20 | > 50 | > 50 | > 100 | > 200 | – | –
3 | COc1ccc(/C=C\c2cc(OC)c(OC)c(OC)c2)cc1OCc1ccc(CN[C@H](C(=O)O)[C@H](C)O)cc1 | > 10 | > 10 | > 10 | > 10 | > 20 | > 50 | > 50 | 58.6 | – | – | –
4 | COc1ccc(/C=C\c2cc(OC)c(OC)c(OC)c2)cc1OCc1ccc(CN[C@H](C(=O)O)[C@@H](C)O)cc1 | > 10 | > 10 | > 10 | 5.4 | > 20 | > 50 | > 50 | 50.7 | – | – | –
5 | COc1ccc(/C=C\c2cc(OC)c(OC)c(OC)c2)cc1OCc1ccc(CN2CC[C@H](O)C2)cc1 | 6.6 | 7.2 | 10.5 | > 10 | 5.9 | > 50 | 51 | 90 | – | – | –
6 | CC(=O)O[C@H]1C(=O)[C@@]2(C)[C@H]([C@H](OC(=O)c3ccccc3)[C@]3(O)C[C@H](OC(=O)[C@H](O)[C@@H](NC(=O)c4ccccc4)c4ccccc4)C(C)=C1C3(C)C)[C@]1(OC(C)=O)CO[C@@H]1C[C@@H]2O | – | – | – | – | – | – | – | – | – | inactive | –
7 | COc1ccc(/C=C\c2cc(OC)c(OC)c(OC)c2)cc1OCc1ccc(CN2CCCC[C@@H]2C(=O)O)cc1 | > 10 | > 10 | > 10 | > 10 | > 20 | 42 | > 50 | > 100 | – | – | –
8 | COc1ccc(/C=C\c2cc(OC)c(OC)c(OC)c2)cc1OCc1ccc(CN2CC[C@@H](C(=O)O)C2)cc1 | 2.3 | 6.3 | 12.8 | > 10 | > 20 | 27 | > 50 | > 100 | > 200 | – | –
9 | COc1ccc(/C=C\c2cc(OC)c(OC)c(OC)c2)cc1OCc1ccc(CN2CCCCC2C(=O)NCCNC(=O)OC(C)(C)C)cc1 (configuration not stated) | 1.1 | 1.9 | 2 | 4.7 | 15 | 48 | 28 | > 100 | 202 | – | –
10 | COc1ccc(/C=C\c2cc(OC)c(OC)c(OC)c2)cc1OCc1ccc(CNCCNC(C)=O)cc1 | 6.1 | 1.8 | 6.4 | 2.5 | 1.1 | > 50 | 54 | 44.8 | 60.7 | – | –
11 | COc1ccc(/C=C\c2cc(OC)c(OC)c(OC)c2)cc1OCc1ccc(CN2C[C@H](O)[C@@H](F)C2)cc1 | 5.3 | > 10 | 9.2 | > 10 | 19.2 | 29 | 38 | 52 | – | – | –
12 | COc1ccc(/C=C\c2cc(OC)c(OC)c(OC)c2)cc1OCc1ccc(CN2CC[C@@H](O)C2)cc1 | 6.2 | 6.9 | > 10 | > 10 | 8.9 | > 50 | 53 | > 100 | – | – | –
13 | COc1ccc(/C=C\c2cc(OC)c(OC)c(OC)c2)cc1OCc1ccc(CN2CC[C@H](C(=O)O)C2)cc1 | 6.4 | > 10 | > 10 | 7 | 12 | > 50 | > 50 | 38.6 | – | – | –
14 | COc1ccc(/C=C\c2cc(OC)c(OC)c(OC)c2)cc1O [COMBRETASTATIN A4] | 0.59 | 0.08 | 0.06 | 0.05 | 0.62 | 11 | 12 | > 100 | 4.31 | – | –
15 | COc1ccc(/C=C\c2cc(OC)c(OC)c(OC)c2)cc1OCc1ccc(CNC(C)(C)C(=O)O)cc1 | 6.5 | > 10 | > 10 | > 10 | > 20 | > 50 | > 50 | > 100 | – | – | –
16 | COc1ccc(/C=C\c2cc(OC)c(OC)c(OC)c2)cc1OCc1ccc(CN2CC(C(=O)O)C2)cc1 | > 10 | > 10 | 6.5 | > 10 | > 20 | > 50 | > 50 | 42 | – | – | –
17 | COc1ccc(/C=C\c2cc(OC)c(OC)c(OC)c2)cc1OCc1ccc(CNCCO)cc1 | 5.9 | 1.2 | 4.4 | 6.6 | 0.8 | > 50 | 39 | 90.5 | – | – | –
18 | COc1ccc(/C=C\c2cc(OC)c(OC)c(OC)c2)cc1OCc1ccc(CN2CCCCC2C(=O)NCCN)cc1 (configuration not stated) | 4.8 | > 10 | 7.3 | 4.6 | 2.7 | > 50 | > 50 | 65.7 | – | – | –
19 | COc1ccc(/C=C\c2cc(OC)c(OC)c(OC)c2)cc1OCc1ccc(CN2C[C@H](O)C[C@@H]2C(=O)O)cc1 | > 10 | > 10 | > 10 | > 10 | > 20 | > 50 | > 50 | > 100 | – | – | –
20 | COc1ccc(/C=C\c2cc(OC)c(OC)c(OC)c2)cc1OCc1ccc(C=O)cc1 | – | – | – | – | – | – | – | – | – | – | Active
21 | COc1ccc(/C=C\c2cc(OC)c(OC)c(OC)c2)cc1OCc1ccc(CNCCN(C)C)cc1 | 4.4 | 1.4 | 9.4 | > 10 | 1.6 | 39 | 35 | > 100 | – | – | –
22 | COc1ccc(/C=C\c2cc(OC)c(OC)c(OC)c2)cc1OCc1ccc(CN2CCCCC2C(=O)O)cc1 (configuration not stated) | 3.1 | 5.4 | 14.2 | > 10 | 10.2 | > 50 | > 50 | > 100 | – | – | –
